Experimental data taken from ChEMBL document CHEMBL1132965, “Inhibition of Grb2 SH2 domain binding by non-phosphate-containing ligands. 2. 4-(2-Malonyl)phenylalanine as a potent phosphotyrosyl mimetic” (J Med Chem, 2000).

Target: Growth factor receptor-bound protein 2 (Homo sapiens, UniProt P62993)
Experiment: Inhibition of Growth factor receptor bound protein 2 binding by ELISA assay method
How it was run: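 Recombinant purified Grb2 SH2-GST fusion protein preincubated with serial inhibitor dilutions, then added to wells coated overnight with biotinylated Shc-derived phosphopeptide (20 ng/mL); blocking with 5% BSA in TBS, washes with 0.1% BSA/TBS. Bound protein detected with anti-GST antibody plus alkaline phosphatase-conjugated goat anti-mouse antibody, p-nitrophenyl phosphate colorimetric read-out. IC50 from serial dilutions, each concentration in triplicate.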

Chain of Growth factor receptor-bound protein 2 (P62993 whole entry): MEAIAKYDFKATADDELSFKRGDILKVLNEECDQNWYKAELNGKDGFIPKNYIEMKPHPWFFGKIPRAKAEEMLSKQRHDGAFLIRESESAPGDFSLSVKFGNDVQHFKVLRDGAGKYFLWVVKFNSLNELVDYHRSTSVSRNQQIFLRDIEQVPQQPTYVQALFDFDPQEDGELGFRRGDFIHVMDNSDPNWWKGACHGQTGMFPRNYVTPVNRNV

Row | Compound | IC50
1 | Cc1ccc2c(ccn2CCCNC(=O)[C@H](CC(N)=O)NC(=O)C2(NC(=O)[C@H](Cc3ccc(C(C(=O)O)C(=O)O)cc3)NC(=O)C(=O)O)CCCCC2)c1 | 8 nM
2 | NC(=O)C[C@H](NC(=O)C1(NC(=O)[C@H](Cc2ccc(CC(=O)O)cc2)NC(=O)C(=O)O)CCCCC1)C(=O)NCCCc1cccc2ccccc12 | 1000 nM
3 | CC(=O)N[C@@H](Cc1ccc(C(C(=O)O)C(=O)O)cc1)C(=O)NC1(C(=O)N[C@@H](CC(N)=O)C(=O)NCCCc2cccc3ccccc23)CCCCC1 | 160 nM
4 | NC(=O)C[C@H](NC(=O)C1(NC(=O)[C@H](Cc2ccc(OCC(=O)O)cc2)NC(=O)C(=O)O)CCCCC1)C(=O)NCCCc1cccc2ccccc12 | 19000 nM
5 | CC(=O)N[C@@H](Cc1ccc(OCC(=O)O)cc1)C(=O)NC1(C(=O)N[C@@H](CC(N)=O)C(=O)NCCCc2cccc3ccccc23)CCCCC1 | 68000 nM
6 | CC(=O)N[C@@H](Cc1ccc(OC(C(=O)O)C(=O)O)cc1)C(=O)NC1(C(=O)N[C@@H](CC(N)=O)C(=O)NCCCc2cccc3ccccc23)CCCCC1 | 2750 nM
7 | NC(=O)C[C@H](NC(=O)C1(NC(=O)[C@H](Cc2ccc(CP(=O)(O)O)cc2)NC(=O)C(=O)O)CCCCC1)C(=O)NCCCc1cccc2ccccc12 | 50 nM
8 | CC(=O)N[C@@H](Cc1ccc(C(C(=O)O)C(=O)O)cc1)C(=O)NC1(C(=O)N[C@@H](CC(N)=O)C(=O)NCCCn2ccc3cc(C)ccc32)CCCCC1 | 12 nM
9 | CC(=O)N[C@@H](Cc1ccc(CC(=O)O)cc1)C(=O)NC1(C(=O)N[C@@H](CC(N)=O)C(=O)NCCCc2cccc3ccccc23)CCCCC1 | 6400 nM
10 | NC(=O)C[C@H](NC(=O)C1(NC(=O)[C@H](Cc2ccc(OC(C(=O)O)C(=O)O)cc2)NC(=O)C(=O)O)CCCCC1)C(=O)NCCCc1cccc2ccccc12 | 1100 nM
11 | Cc1ccc2c(ccn2CCCNC(=O)[C@H](CC(N)=O)NC(=O)C2(NC(=O)[C@H](Cc3ccc(CP(=O)(O)O)cc3)NC(=O)C(=O)O)CCCCC2)c1 | 2 nM
12 | NC(=O)C[C@H](NC(=O)C1(NC(=O)[C@H](Cc2ccc(C(C(=O)O)C(=O)O)cc2)NC(=O)C(=O)O)CCCCC1)C(=O)NCCCc1cccc2ccccc12 | 70 nM
13 | NC(=O)C[C@H](NC(=O)C1(NC(=O)[C@H](Cc2ccc(C(F)(C(=O)O)C(=O)O)cc2)NC(=O)C(=O)O)CCCCC1)C(=O)NCCCc1cccc2ccccc12 | 170 nM
14 | CC(=O)N[C@@H](Cc1ccc(CP(=O)(O)O)cc1)C(=O)NC1(C(=O)N[C@@H](CC(N)=O)C(=O)NCCCn2ccc3cc(C)ccc32)CCCCC1 | 4 nM
15 | CC(=O)N[C@@H](Cc1ccc(C(F)(C(=O)O)C(=O)O)cc1)C(=O)NC1(C(=O)N[C@@H](CC(N)=O)C(=O)NCCCc2cccc3ccccc23)CCCCC1 | 680 nM
16 | CC(=O)N[C@@H](Cc1ccc(CP(=O)(O)O)cc1)C(=O)NC1(C(=O)N[C@@H](CC(N)=O)C(=O)NCCCc2cccc3ccccc23)CCCCC1 | 20 nM
